Results pooled from the literature.
Lines come from different studies, so protocols differ. Values after ≈ are worked out from the molar mass of the structure shown.

Nc1ccn(C[C@@H](CO)OCP(=O)(O)O)c(=O)n1 — EC50 (Human alphaherpesvirus 1; cytopathic effect; HEL): 2 µM
Cc1ncc([N+](=O)[O-])n1CCO — MIC50 (Bacteroides fragilis; microbial growth): 0.5 µg/mL
CC(C)[C@H](N)C(=O)OCCCCCn1cnc2nc(NCc3ccc(Cl)c(Cl)c3)[nH]c(=O)c21 — MIC (Bacteroides fragilis; microbial growth, agar dilution; 48 h): > 32 µg/mL
CC[C@H](C)C[C@H](C)CCCCCCCCC(=O)N[C@H]1C[C@@H](O)[C@@H](NCCN)NC(=O)[C@@H]2[C@@H](O)CCN2C(=O)[C@H]([C@H](O)CCN)NC(=O)[C@H]([C@H](O)[C@@H](O)c2ccc(O)cc2)NC(=O)[C@@H]2C[C@@H](O)CN2C(=O)[C@H]([C@@H](C)O)NC1=O — MIC (Lodderomyces parapsilosis; microbial growth, broth dilution; ATCC22019): 0.5 µg/mL
O=[N+]([O-])c1ccc(C2=[N+]([O-])c3ccccc3N3CCN=C23)cc1 — MIC50 (Bacteroides fragilis; microbial growth): ≤ 0.06 µg/mL
O=c1[nH]c(=O)n([C@H]2C[C@H](O)[C@@H](CO)O2)cc1/C=C/Br — EC50 (Human alphaherpesvirus 1; cytopathic effect; HEL): 2 µM
CCCCCOc1ccc(-c2cc(-c3ccc(C(=O)N[C@H]4C[C@@H](O)[C@@H](O)NC(=O)[C@@H]5[C@@H](O)[C@@H](C)CN5C(=O)[C@H]([C@H](O)CC(N)=O)NC(=O)[C@H]([C@H](O)[C@@H](O)c5ccc(O)c(OS(=O)(=O)O)c5)NC(=O)[C@@H]5C[C@@H](O)CN5C(=O)[C@H]([C@@H](C)O)NC4=O)cc3)no2)cc1 — MIC90 (Lodderomyces parapsilosis; microbial growth): 4 µg/mL (≈ 3.15 µM)
OC(Cn1cncn1)(Cn1cncn1)c1ccc(F)cc1F — MFC (Aspergillus niger; microbial killing): 40 µM (≈ 12.3 µg/mL)
O=C(NCc1ccc2c(c1)OCO2)c1ccc(Br)cc1F — MIC (Aspergillus brasiliensis; microbial growth; ATCC16404; 72 h): > 200 µM
Cn1cnc2nc(NCc3ccc(Cl)c(Cl)c3)[nH]c(=O)c21 — MIC (Bacteroides fragilis; microbial growth, agar dilution; 48 h): > 32 µg/mL
Nc1nc2c(ncn2COCCO)c(=O)[nH]1 — EC50 (Human alphaherpesvirus 1; cytopathic effect; HEL): 0.2 µM
CCOC(=O)c1ccccc1S(=O)(=O)NC(=O)Nc1nc(Cl)cc(OC)n1 — MIC50 (Lodderomyces parapsilosis; microbial growth, broth dilution; 24 h): 1.1 µM
